In ChEMBL document CHEMBL1629531, “Hydroxycoumarin derivatives: novel and potent α-glucosidase inhibitors” (J Med Chem, 2010):
Each block holds one compound with its values, some of them ahead of it. The source made the active and inactive calls. The calls are words filed in the database; no cut-off is given here.

How the values were obtained:
[1] = Inhibition of Aspergillus oryzae Beta-galactosidase at 400 uM
Outline: (§1)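 β-Galactosidase from Aspergillus oryzae (9.4 unit/mg solid) assayed by a modified literature method. Values are means of ≥3 determinations. NA means <20% inhibition at 400 μM. Maximum inhibition recorded at the top concentration tested (400 or 200 μM).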

[2] = Inhibition of beta-glucosidase using salicin substrate
Outline: (§2)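 β-Glucosidase added to 1 mL mix of inhibitor, 5.0 mM salicin, 0.1 M NaAc-HAc pH 5.0, then reacted 10 min at 40 °C. Stopped with DNS reagent and developed 5 min in boiling water. Reducing sugar read at 540 nm against a glucose standard. Triplicates at five concentrations bracketing an estimated IC50. Maximum inhibition recorded at the top concentration tested (400 or 200 μM).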

[3] = Inhibition of Aspergillus oryzae Beta-galactosidase; outline: as §1
[4] = Inhibition of alpha-glucosidase using para-nitrophenyl substrate
[5] = Effect on secondary structure of alpha-glucosidase assessed as random content at 0.5 uM at circular dichroism method
Outline: (§3)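 Yeast α-glucosidase secondary structure measured by far-UV CD (186-240 nm), protein 0.53-0.66 mg/mL, 0.1 cm quartz cuvette, 5 accumulations per spectrum. Spectra recorded after exposure to inhibitor and compared with enzyme alone. α-helix, β-sheet, β-turn and random fractions estimated by secondary-structure deconvolution.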

[6] = Effect on secondary structure of alpha-glucosidase assessed as beta-sheet content at 0.5 uM at circular dichroism method; outline: as §3
[7] = Effect on secondary structure of alpha-glucosidase assessed as beta-turn content at 0.5 uM at circular dichroism method; outline: as §3
[8] = Effect on secondary structure of alpha-glucosidase assessed as beta-sheet content at 0.3 uM at circular dichroism method; outline: as §3
[9] = Inhibition of beta-glucosidase at 400 uM using salicin substrate; outline: as §2
[10] = Effect on secondary structure of alpha-glucosidase assessed as alpha-helix content at 0.3 uM at circular dichroism method; outline: as §3
[11] = Effect on secondary structure of alpha-glucosidase assessed as random content at 0.3 uM at circular dichroism method; outline: as §3
[12] = Effect on secondary structure of alpha-glucosidase assessed as alpha-helix content at 0.5 uM bt circular dichroism method; outline: as §3
[13] = Effect on secondary structure of alpha-glucosidase assessed as beta-turn content at 0.3 uM at circular dichroism method; outline: as §3
[14] = Inhibition of alpha-glucosidase at 200 uM using para-nitrophenyl substrate
[15] = Noncompetitive inhibition of alpha-glucosidase by Lineweaver-Burk plot
Outline: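 Yeast α-glucosidase (50 μL, 10 U/mL) preincubated with inhibitor at 37 °C for 1 h, then PNP glycoside substrate added at varying concentrations. Rate of PNP hydrolysis read at several inhibitor concentrations. Mode assigned from Lineweaver-Burk (1/rate vs 1/[substrate]) double-reciprocal plots. Ki taken from Dixon plot and averaged over the inhibitor concentrations.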

[16] = Slow binding inhibition of alpha-glucosidase compound administered 1 hr at 37 degC before initiation of enzyme reaction using para-nitrophenyl substrate
Outline: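 Yeast α-glucosidase preincubated with inhibitor at 37 °C for 1 h before the reaction is started with PNP glycoside substrate.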

[17] = Inhibition of Aspergillus oryzae Beta-galactosidase at 200 uM; outline: as §1
[18] = Inhibition of alpha-glucosidase compound administered simultaneously with para-nitrophenyl substrate
Outline: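 Yeast α-glucosidase assay with PNP glycoside substrate, inhibitor and substrate added together with no preincubation.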

[19] = Inhibition of beta-glucosidase at 200 uM using salicin substrate; outline: as §2
[20] = Inhibition of alpha-glucosidase using para-nitrophenyl substrate by dose responsive study

inhibition [1]: 0%
IC50 ([2]; read-out: IC50): 87.6 µM
IC50 [3]: Not Active
IC50 [4]: 50.5 µM
Structure (SMILES): Cc1c(O)ccc2c(O)cc(=O)oc12

Activity [5]: 34.1%
inhibition [1]: 0%
Activity [6]: 7.4%
Activity [7]: 21.4%
Activity [8]: 5.3%
inhibition [9]: 36.7%
Activity [10]: 47.1%
Activity [11]: 29.4%
IC50 ([2]; read-out: IC50): > 400 µM
IC50 [3]: Not Active
Activity [12]: 37.1%
IC50 [4]: 38.9 µM
Activity [13]: 18%
Structure (SMILES): O=c1cc(O)c2ccc(O)cc2o1

inhibition [14]: < 20%
Structure (SMILES): COc1ccc2c(OC)cc(=O)oc2c1C

IC50 [4]: > 100 µM
Structure (SMILES): COc1ccc2c(OC)cc(=O)oc2c1

inhibition [14]: < 20%
Structure (SMILES): O=c1ccc2cc(O)c(O)cc2o1

Activity [5]: 28.1%
Ki [15]: 0.587 µM
Activity [6]: 30%
Activity [7]: 9.2%
Activity [8]: 23.8%
inhibition [16]: Active
inhibition [17]: 2%
Activity [10]: 33.4%
Activity [11]: 29.4%
IC50 ([2]; read-out: IC50): > 200 µM
IC50 ([3]; read-out: IC50): > 200 µM
IC50 [18]: 88.4 µM
inhibition [19]: 23%
Activity [12]: 32.7%
inhibition [20]: Dose-dependent effect
IC50 [4]: 0.86 µM
Activity [13]: 13.4%
Structure (SMILES): O=c1oc2cc(O)ccc2c(O)c1-c1c(O)ccc(O)c1-c1c(O)c2ccc(O)cc2oc1=O

Structure (SMILES): Cc1ccc2oc(=O)cc(O)c2c1
inhibition [14]: < 20%

inhibition [14]: < 20%
Structure (SMILES): O=c1ccc2cc(O)ccc2o1

inhibition [1]: 0%
IC50 [2]: Not Active
IC50 [3]: Not Active
IC50 [4]: 35.3 µM
Structure (SMILES): O=c1oc2ccccc2cc1O [3-HYDROXYCOUMARIN]

inhibition [1]: 53.9%
IC50 ([2]; read-out: IC50): 45.4 µM
IC50 ([3]; read-out: IC50): > 200 µM
IC50 [4]: 64.6 µM
Structure (SMILES): Cc1cc(=O)oc2cc(O)cc(O)c12 [5,7-DIHYDROXY-4-METHYLCOUMARIN]

IC50 [4]: 94.2 µM
Structure (SMILES): Cc1cc(=O)oc2cc(O)c(O)cc12 [4-METHYLESCULETIN]

IC50 [4]: 35.5 µM
Structure (SMILES): OC[C@H]1NC[C@H](O)[C@@H](O)[C@@H]1O [DUVOGLUSTAT]

IC50 [4]: 56.2 µM
Structure (SMILES): Cc1cc(=O)oc2cc(O)ccc12 [HYMECROMONE]

IC50 [4]: 52.7 µM
Structure (SMILES): Cc1cc(=O)oc2c(O)c(O)ccc12 [4-METHYLDAPHNETIN]

IC50 [4]: 96.1 µM
Structure (SMILES): COc1ccc2c(O)cc(=O)oc2c1

IC50 [4]: 12.4 µM
Structure (SMILES): O=c1c(-c2ccc(O)cc2)coc2cc(O)cc(O)c12 [GENISTEIN]
